Rad51 HR inh – human RAD51 strand exchange inhibitors, primary screen, biochemical, fluorescence; actives 0.085% (n = 200,000); inhibition, % at 10 µM; AID 1385, 2008; hRad51 DNA strand exchange, fluorescence dequenching; DNA repair protein RAD51 homolog 1 (Homo sapiens), Q06609;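 active means inhibition above 40% at the single screening dose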;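 further: 0% = DMSO control wells and 100% = blanks with heterologous ssDNA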
Target sequence (Q06609 whole entry, looked up): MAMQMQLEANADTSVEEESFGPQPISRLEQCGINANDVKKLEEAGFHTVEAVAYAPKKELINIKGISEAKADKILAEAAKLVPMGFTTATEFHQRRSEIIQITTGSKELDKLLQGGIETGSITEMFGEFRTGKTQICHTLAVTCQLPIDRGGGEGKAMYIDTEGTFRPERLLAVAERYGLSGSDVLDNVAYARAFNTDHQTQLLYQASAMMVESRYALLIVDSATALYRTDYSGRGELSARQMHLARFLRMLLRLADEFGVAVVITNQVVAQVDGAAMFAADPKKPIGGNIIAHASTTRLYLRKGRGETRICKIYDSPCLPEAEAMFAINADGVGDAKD
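System: human Rad51 nucleoprotein filaments preassembled on unlabelled ssDNA. Reagent: labelled 47-mer dsDNA for strand exchange. Schedule: 30-min compound preincubation and 15-min exchange, both room temperature. Measured by: FRET fluorescence dequenching, excitation 485 nm, emission 520 nm. Read-out: Fluorescence-based percent inhibition, control- and blank-normalised. Benchmarks: plate controls and plate blanks.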
PKD1 kinase inh – inhibitors of human PKD1 kinase, biochemical, fluorescence polarization | Serine/threonine-protein kinase D1 (Homo sapiens), Q15139 | PKD1 kinase fluorescence polarization assay | inhibition, % (no concentration beside the values) | actives 0.056% (n = 200,000)
Wee1 stabilizer – Wee1 degradation inhibitors, primary screen, cell-based, HeLa, Wee1K328M-luciferase, luminescence; actives 1.2% (n = 220,000); HeLa Luc-Wee1K328M stability; 100% = proteasome inhibitor MG132 effect; reporter increase, % at 5 µM; Wee1-like protein kinase (Homo sapiens), P30291;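 active means activation above the mean of all tested compounds plus 3 SD, set per screening run, cut at about 8.8% in these data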;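 further: cells exposed to compound for 20 h before luminescence read; 0% = DMSO alone and 100% = MG132 at 30 µM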
L major viab – Leishmania major promastigote growth inhibition, primary screen | Leishmania major promastigotes, resazurin fluorescence viability | inhibition, % at 10 µM | actives 9% (n = 200,000) | AID 1063, 2008;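 further: promastigotes grown with compound for 44 hours at 28 °C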
Arbovirus anti – antivirals against arbovirus infection, primary screen, cell-based, full library, 10K replicate subset | inhibition, % at 10 µM | AID 1251, 2008 | actives 0.37% (n = 200,000) | arbovirus infection cell-based antiviral screen; in the data active means inhibition above about 30%
CHOP inhibitor – inhibitors of CHOP promoter induction, primary screen, cell-based, unfolded protein response, luciferase reporter. CHO-K1 CHOP-promoter luciferase, tunicamycin-induced, 15-18 h. inhibition, % at 10 µM. actives 3.8% (n = 220,000). AID 2732, 2010;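 active means compounds that reduced the stress-induced luciferase reporter signal by more than about 70% of percent inhibition, limit read from the data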;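 further: 0% = tunicamycin plus vehicle and 100% = wells without tunicamycin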
Active calls of the source: *; / = no result given. This is a sample that favours compounds with a hit; in the whole collection about 12% have one here. Unless noted, no stated cut-off is given here; in the data, active means inhibition above about 50%; inactive means the rest.

SMILES	Rad51 HR inh	PKD1 kinase inh	Wee1 stabilizer	L major viab	Arbovirus anti	CHOP inhibitor
Clc1ccc(N=c2ssnc2Cl)cc1	2.3	-8.7	1.6	-6.6	1.6	19.9
CCc1ccc(-n2c(=O)c3c(C)c(C)sc3n(CC(=O)NCC3CCCO3)c2=O)cc1 (configuration not stated)	4.5	-1.5	-2.4	5.8	-3.7	4.1
Cc1cc(/C=C(\C#N)C(=O)Nc2ccc(Cl)cc2)c(C)n1-c1ccc(N2CCOCC2)c([N+](=O)[O-])c1	14.3	14.6	-2.1	100.1*	1.5	13.6
COc1cc2[nH]c(=O)c(C(=O)NCCCN3CCCCC3)c(O)c2cc1OC	5.9	-3.2	7.5	93.7*	-5.9	7.0
CCn1cc(C(=O)OCc2ccccc2)c(=O)c2ccc(C)nc21	/	-0.5	4.0	77.8*	-1.7	28.9
O=c1c(Cl)cc(Cl)nn1-c1ccccc1	10.4	-8.7	4.9	70.5*	-35.2	-32.8
CCCCNCCOc1ccccc1-c1ccccc1	4.3	-6.8	-0.1	97.4*	-9.2	26.1
COc1cc(OC)cc(C(=O)OCc2cc3ccccc3[nH]c2=O)c1	/	-4.5	1.2	-4.2	6.5	84.5*
C=CCc1cc(Cl)ccc1OCCN(C)C	6.4	16.5	-2.0	96.2*	5.7	-1.4
N#Cc1ccc(Oc2nc(Nc3ccc(F)cc3)nc(N3CCCC3)n2)cc1	3.0	1.0	-2.5	4.1	-3.3	53.4
CCN=C1SC(C(=O)Nc2cccc(Cl)c2)CC(=O)N1CC (configuration not stated)	0.5	-1.6	-4.0	15.6	-7.0	-8.9
CCOc1ccccc1CN1C(=O)c2ccccc2C1C(=O)NCC1CCCO1 (configuration not stated)	-5.7	-9.4	-0.5	-2.8	4.7	3.0
Cc1noc(C)c1C(=O)N1CCN(c2ccc(OCc3ccccc3)cc2)CC1	22.6	/	0.7	/	/	17.5
CCOC(=O)c1c(NC(=O)CSc2nnc(-c3c[nH]c4ccccc34)n2C)sc2c1CCCC2	6.1	-2.8	-0.3	51.3*	-12.9	15.6
O=c1c2ccccc2nc(-c2ccccc2)n1CCN1CCOCC1	4.3	-19.1	-0.1	-0.9	0.8	-5.2
Cc1cc(C)c2cc(C)c3nnc(SCC(=O)NCc4ccc5c(c4)OCO5)n3c2c1	-5.5	-6.3	-3.5	2.4	-4.5	-3.2
NS(=O)(=O)c1ccc(CNC(=O)Cc2c(F)cccc2Cl)cc1	-5.1	-3.9	-1.9	-1.2	-0.2	2.5
CC(C(=O)N1CCN(Cc2ccc3c(c2)OCO3)CC1)c1ccc([N+](=O)[O-])cc1 (configuration not stated)	3.9	10.6	-1.6	80.1*	-3.5	10.2
CCN(CC)C(=O)N1CCN(Cc2ccc3c(c2)OCO3)CC1	3.7	-0.5	-0.4	1.8	-3.4	3.1
CC(=O)c1ccc(N=Nc2ccc(N)cc2)cc1	17.0	/	1.4	/	/	28.4
CN(C)c1c2ccccc2nc2c(F)c(F)c(F)c(F)c12	-15.9	6.1	0.9	12.9	-22.2	70.2*
Cc1cccc(NC2=NCC(=O)N2Cc2cccs2)c1	-0.9	-7.4	-1.5	0.6	1.9	-2.9
C=CCOC(=O)C(C#N)c1nc2ccccc2nc1N1CCN(Cc2ccccc2)CC1 (configuration not stated)	-9.1	-5.7	-1.1	50.7*	8.0	8.4
CCOc1nc(NC2CCCCC2)nc(NC(C)(C)C)n1	0.6	-2.5	3.5	78.5*	-8.3	28.1
C/C(=N\NC(=O)c1c(Br)c(C)nn1C)c1ccc(NC(=O)C(C)Oc2ccc(Cl)cc2C)cc1 (configuration not stated)	12.6	-4.2	-3.7	97.7*	-22.4	-5.5
SMILES	Rad51 HR inh	PKD1 kinase inh	Wee1 stabilizer	L major viab	Arbovirus anti	CHOP inhibitor
CN(C)c1ccc(NC(=O)CCCc2ccccc2)cc1	-5.8	-11.3	6.0	76.5*	-8.1	19.1
OCCCN1CCN(CCCOc2ccccc2-c2ccccc2)CC1	-5.1	-10.6	-0.8	92.7*	-33.1	-8.9
Cc1cccc(CCNC(=O)C2CCN(S(=O)(=O)c3c(C)nn(C)c3C)CC2)c1	1.6	-4.9	2.5	0.2	13.2	7.7
COc1ccc(Cn2nnnc2C(c2cccs2)N2CCN(c3ccccc3)CC2)cc1 (configuration not stated)	-5.6	-9.8	-0.8	9.9	-2.0	12.7
Cn1c(=O)c(C(=O)CN2CCN(Cc3ccc4c(c3)OCO4)CC2)c(N)n(Cc2ccccc2)c1=O	11.9	/	8.0	/	/	20.6
CC1(C)CC(=O)C2=C(C1)OC(/N=C/N1CCCC1)=C(C#N)C2c1ccccc1 (configuration not stated)	15.8	/	3.4	/	/	5.2
COc1ccc(CC2(C)OC(c3ccc(C)cc3)=NN2C(C)=O)cc1 (configuration not stated)	5.8	-8.0	-1.3	9.6	-3.1	59.4
CNCCCCOc1ccccc1-c1ccccc1	7.8	5.5	-1.4	39.1	-14.7	28.5
CSCc1cc(N2CCOCC2)nc(SCc2ccc(Cl)c(Cl)c2)n1	2.9	1.1	-1.6	8.1	11.0	50.5
CN1CCN(c2ccc(NC(=O)CSc3ccccc3)cc2F)CC1	6.3	-4.5	9.8*	4.0	-0.2	-9.0
N#C/C(=C\c1ccc(-c2ccc([N+](=O)[O-])cc2Br)o1)C(=O)N1CCN(c2ccccc2)CC1	6.8	-18.9	-2.3	-5.8	4.1	10.5
CCCCOC(=O)C[N+](C)(C)CCOC1CC2CCC1(C)C2(C)C (configuration not stated)	-9.9	10.2	-2.0	69.1*	4.8	2.9
COc1cccc2c1OCC([C@@H]1C[C@H]3CN(Cc4cccc(Cl)c4)C(=O)[C@]34CCCN14)=C2	-4.2	-1.3	-4.3	59.1*	0.4	4.0
COc1cc(/C=C2\COC/C(=C\c3ccc(O)c(OC)c3)C2=O)ccc1O	5.7	/	-3.5	/	/	41.1
CN(C)CC(C)(C)CNS(=O)(=O)c1ccc(Cl)c(Cl)c1	3.8	-4.4	-0.7	80.0*	-8.4	10.0
Cn1c(=O)c2c(ncn2CC(=O)Nc2nc(-c3ccccc3Cl)cs2)n(C)c1=O	-0.3	3.9	-2.4	-5.2	6.5	18.7
Cc1cc(C)c2cc(CN(Cc3cccnc3)C(=O)c3ccc(F)cc3)c(Cl)nc2c1	-7.4	8.2	1.2	98.1*	91.1*	23.6
O=c1[nH][nH]c(=S)n1-c1ccccc1C(F)(F)F	-1.9	/	1.5	/	/	7.1
CCN1CCN(c2cc(C)c3cc(NC(=S)N4CCC5(CC4)OCCO5)ccc3n2)CC1	4.4	3.3	1.1	6.8	-17.0	-2.7
CCC(=O)c1ccc(OCc2ccc(C(=O)c3ccccc3)cc2)cc1	-15.5	-9.5	-1.3	-1.1	5.2	53.5
Cc1ccc(NS(=O)(=O)c2ccc(NC(=O)c3cccc(NC(=O)C(C)C)c3)cc2)cc1	0.8	-1.3	0.4	55.6*	-24.5	11.9
NC(=O)CC(NC(=O)Cc1ccc(Br)cc1)c1ccc(N2CCC(Cc3ccccc3)CC2)c([N+](=O)[O-])c1 (configuration not stated)	3.4	/	/	/	/	95.9*
CCN(c1ccccc1)c1ncnc2c1cnn2-c1ccccc1	6.4	0.6	-2.4	-1.8	0.2	79.5*
COc1cc(/C=N/N=C(N)N)ccc1OCc1ccccc1Cl	15.5	1.3	-0.2	100.5*	-29.1	56.9

From PubChem BioAssay
